Assays:
Assay type in all cases: functional
Rattus norvegicus [1] = organism: Rattus norvegicus; test: Sensitization effect was determined
Rattus norvegicus [2] = organism: Rattus norvegicus; test: Inhibitory concentration against evoked synaptic field potential of CA1 neurons in presence of 16 uM quisqualic acid from rat hippocampus
Procedure, shortened: (§1)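 Transverse 500-µm hippocampal slices from 30–100-day-old male Sprague-Dawley rats, submerged in oxygenated medium at 34 °C. Field potentials evoked by stimulating the Schaffer collaterals. Compound started at a subthreshold level and doubled every 4 min until the response fell >70% or exceeded 10 mM. IC50 was interpolated from fractional peak amplitude versus log concentration. Sequence included a 16 µM L-quisqualate exposure between tests.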

Rattus norvegicus [3] = organism: Rattus norvegicus; test: Inhibitory concentration against evoked synaptic field potential of CA1 neurons in absence of quisqualic acid from rat hippocampus; procedure, shortened: as §1

IC50 (Rattus norvegicus [2]) | IC50 (Rattus norvegicus [3]) | Compound | Sensitisation (Rattus norvegicus [1]) | IC50 (Rattus norvegicus [2]; Rattus norvegicus) | IC50 (Rattus norvegicus [3]; Rattus norvegicus)
– | – | N[C@H](CCP(=O)(O)O)C(=O)O | 17 | 152 µM | 2600 µM
– | – | CN1C(=O)C=C(C[C@H](N)C(=O)O)C1=O | 14 | 6.8 µM | 95 µM
– | – | N[C@H](Cn1oc(=O)[nH]c1=O)C(=O)O | 7.5 | 10 µM | 78 µM
– | – | N[C@@H](CCP(=O)(O)O)C(=O)O | 33 | 55 µM | 1800 µM
– | – | N[C@@H](CC1=CC(=O)NC1=O)C(=O)O | 2.2 | 9.5 µM | 21 µM
– | – | N[C@@H](CC1=CC(=O)N(CC(=O)O)C1=O)C(=O)O | 7.7 | – | –
– | – | NC(CN1CC(=O)NC1=O)C(=O)O (configuration not stated) | 1.7 | 0.8 µM | 1.4 µM
> 10000 µM | > 10000 µM | N[C@@H](CC1CC(=O)NC1=O)C(=O)O (stereo in doubt; 5a) | – | – | –
6800 µM | 9200 µM | N[C@@H](CC1CC(=O)NC1=O)C(=O)O (stereo in doubt; 5b) | 1.3 | – | –
– | – | N[C@@H](Cn1oc(=O)[nH]c1=O)C(=O)O [QUISQUALATE] | 1.3 | 2.9 µM | 3.9 µM

— ChEMBL document CHEMBL1126108, “Quisqualic acid analogues: synthesis of beta-heterocyclic 2-aminopropanoic acid derivatives and their activity at a novel quisqualate-sensitized site” (J Med Chem, 1992)
